Activity calls are given as the source filed them. The calls are words filed in the database; no cut-off is given here.
Columns and labels:
SiHa = assay: Cytotoxicity against human SiHa cells measured after 48 hrs by MTT assay; type: functional, cell-based
Outline: (§1)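 Seeded at 7x10^3 cells/well and allowed 24 h to attach. Compounds added at final 0 to 200 μM and incubated 48 h. Viability read by MTT. IC50 taken as the concentration giving 50% growth inhibition; mean ± SD, N = 4.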

MCF7 [1] = assay: Potentiation of TRAIL-induced cytotoxicity against human MCF7 cells assessed as reduction in cell growth at cytotoxic IC50 measured after 48 hrs by MTT assay; type: functional, cell-based
Outline: (§2)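 Viability read by MTT. Growth inhibition calculated as OD570 of untreated minus OD570 of treated cells; mean and SD.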

SW-620 [2] = assay: Cytotoxicity against human SW620 cells measured after 48 hrs by MTT assay; type: functional, cell-based; settings: SW-620, 48 h; outline: as §1
SW-620 [3] = assay: Potentiation of TRAIL-induced cytotoxicity against human SW620 cells assessed as reduction in cell growth at cytotoxic IC50 measured after 48 hrs by MTT assay; type: functional, cell-based; outline: as §2
MCF7 [4] = assay: Cytotoxicity against human MCF7 cells measured after 48 hrs by MTT assay; type: functional, cell-based; settings: MCF7, 48 h; outline: as §1
LS-411N = assay: Potentiation of TRAIL-induced cytotoxicity against human LS411N cells assessed as reduction in cell growth at cytotoxic IC50 measured after 48 hrs by MTT assay; type: functional, cell-based; outline: as §2
A-431 = assay: Cytotoxicity against human A431 cells measured after 48 hrs by MTT assay; type: functional, cell-based; settings: A-431, 48 h; outline: as §1
[5] = Cytotoxicity against human SA cells measured after 48 hrs by MTT assay; type: functional, cell-based; settings: +SA cell; outline: as §1
HeLa = assay: Potentiation of TRAIL-induced cytotoxicity against human HeLa cells assessed as reduction in cell growth at cytotoxic IC50 measured after 48 hrs by MTT assay; type: functional, cell-based; outline: as §2
HepG2 [6] = assay: Potentiation of TRAIL-induced cytotoxicity against human HepG2 cells assessed as reduction in cell growth at cytotoxic IC50 measured after 48 hrs by MTT assay; type: functional, cell-based; outline: as §2
HepG2 [7] = assay: Cytotoxicity against human HepG2 cells measured after 48 hrs by MTT assay; type: functional, cell-based; settings: HepG2, 48 h; outline: as §1
SW-620 [8] = assay: Induction of apoptosis in human SW620 cells assessed as morphological changes by measuring appearance of shining cells at cytotoxic IC50 measured after 8 to 24 hrs by Hoechst 33342 staining based fluorescence microscopic analysis; type: functional, cell-based
SW-620 [9] = assay: Induction of apoptosis in human SW620 cells assessed as XIAP protein level at 20 uM measured after 48 hrs by Western blot analysis relative to beta-actin (reference value: 1); type: functional
SW-620 [10] = assay: Toxicity in athymic mouse xenografted with human SW620 cells assessed as serum creatine kinase level at 100 mg/kg administered as injection every other day for 15 days measured post last dose by ELISA (reference value: 1.94 +/- 1.04 U/L); settings: in vivo, 360 h
SW-620 [11] = assay: Induction of apoptosis in human SW620 cells assessed as Bcl-xl protein level at 10 uM measured after 48 hrs by Western blot analysis relative to beta-actin (reference value: 1); type: functional
SW-620 [12] = assay: Induction of apoptosis in human SW620 cells assessed as XIAP protein level at 10 uM measured after 48 hrs by Western blot analysis relative to beta-actin (reference value: 1); type: functional
SW-620 [13] = assay: Induction of apoptosis in human SW620 cells assessed as Bcl-xl protein level at 20 uM measured after 48 hrs by Western blot analysis relative to beta-actin (reference value: 1); type: functional
SW-620 [14] = assay: Induction of apoptosis in human SW620 cells assessed as XIAP protein level at 15 uM measured after 48 hrs by Western blot analysis relative to beta-actin (reference value: 1); type: functional
SW-620 [15] = assay: Induction of apoptosis in human SW620 cells assessed as Bcl-xl protein level at 15 uM measured after 48 hrs by Western blot analysis relative to beta-actin (reference value: 1); type: functional
SW-620 [16] = assay: Antitumor activity against human SW620 cells xenografted in athymic mouse assessed as suppression of tumor growth at 100 mg/kg administered as injection every other day for 15 days measured during compound dosing; type: functional, organism-based
Outline: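 SW620 colon carcinoma cells (3x10^6 per mouse) implanted subcutaneously in athymic mice. Randomised at 60-80 mm³ tumour size, n=6 per group. Dosed 100 mg/kg on alternate days for 15 days. Vehicle control received 200 μL 1% polyoxyethylated castor oil. Tumour measured in three diameters with a caliper to give volume.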

| SMILES | IC50 (SiHa) | Activity (MCF7 [1]) | IC50 (SW-620 [2]) | Activity (SW-620 [3]) | IC50 (MCF7 [4]) | Activity (LS-411N) | IC50 (A-431) | IC50 [5] | Activity (HeLa) | Activity (HepG2 [6]) | IC50 (HepG2 [7]) | Activity (SW-620 [8]) | fold change (FC) (SW-620 [9]) | Activity (SW-620 [10]) | fold change (FC) (SW-620 [11]) | fold change (FC) (SW-620 [12]) | fold change (FC) (SW-620 [13]) | fold change (FC) (SW-620 [14]) | fold change (FC) (SW-620 [15]) | Activity (SW-620 [16]) |
| --- | --- | --- | --- | --- | --- | --- | --- | --- | --- | --- | --- | --- | --- | --- | --- | --- | --- | --- | --- | --- |
| CCCCCCCCCCCCNC(=O)[C@@H](NC(=O)c1ccco1)[C@@H](C)O | 64.3 µM | Active | 87.5 µM | Active | 67.5 µM | Active | 92.4 µM | 93.5 µM | Active | Active |  |  |  |  |  |  |  |  |  |  |
| CCCCCCCCCCCCCCNC(=O)[C@@H](NC(=O)c1cc2ccccc2n1C)[C@@H](C)O | 26.5 µM |  | 21.5 µM |  | 25.7 µM |  | 13.7 µM | 25.7 µM |  |  | 34.5 µM | Active |  |  |  |  |  |  |  |  |
| CCCCCCCCNC(=O)[C@@H](NC(=O)c1cc2ccccc2o1)[C@@H](C)O | 66.5 µM | Active | 200 µM | Active | 47.2 µM | Active | 52.7 µM | 40.8 µM | Active | Active | 81.3 µM |  |  |  |  |  |  |  |  |  |
| CCCCCCCCCCCCCCNC(=O)[C@@H](NS(=O)(=O)c1ccc(C)cc1)[C@@H](C)O | 19.2 µM |  | 15.2 µM |  | 12.9 µM |  | 12 µM | 10.9 µM |  |  | 10.9 µM | Active | 0.94 | 2.32 U/L | 0.88 | 1.06 | 0.67 | 1 | 0.73 | Active |
| CCCCCCCCCCCCNC(=O)[C@@H](NC(=O)c1ccccc1)[C@@H](C)O | 63.9 µM | Active | 200 µM | Active | 36.6 µM | Active | 41.2 µM | 75.5 µM | Active | Active |  |  |  |  |  |  |  |  |  |  |
| CCCCCCCCCCCCCCNC(=O)[C@@H](N)[C@@H](C)O | 11 µM |  | 18.7 µM |  | 10.7 µM |  | 14.6 µM | 11 µM |  |  |  |  | 0.15 | 2.98 U/L | 0.82 | 1.22 | 0.34 | 1.29 | 0.68 | Active |
| C/C=C/C=C/C(=O)N[C@H](C(=O)NCCCCCCCC)[C@@H](C)O |  | Active | 200 µM | Active |  | Active | 58.2 µM | 40.4 µM | Active | Active |  |  |  |  |  |  |  |  |  |  |
| CCCCCCCCCCCCCCNC(=O)[C@@H](NC(=O)Cc1c[nH]c2ccccc12)[C@@H](C)O | 4.8 µM |  | 22 µM |  | 6.81 µM |  | 15.5 µM | 11.5 µM |  |  | 21.1 µM | Active | 0.06 | 2.44 U/L | 1.32 | 1.03 | 0.47 | 0.86 | 1.46 | Active |
| CCCCCCCCCCCCNC(=O)[C@@H](NC(=O)c1nccc2ccccc12)[C@@H](C)O | 56.6 µM | Active | 65.8 µM | Active | 50.5 µM | Active | 62.8 µM | 51.9 µM | Active | Active | 65.7 µM |  |  |  |  |  |  |  |  |  |
| CCCCCCCCCCCCCCCCCCNC(=O)[C@@H](NC(=O)c1nccc2ccccc12)[C@@H](C)O | 51.2 µM | Active |  | Active | 30.8 µM | Active | 44.1 µM | 49.1 µM | Active | Active | 96.9 µM |  |  |  |  |  |  |  |  |  |
| CCCCCCCCCCCCCCNC(=O)[C@@H](NS(=O)(=O)c1ccc2ccccc2c1)[C@@H](C)O | 11.1 µM |  | 9.36 µM |  | 12.2 µM |  | 19.6 µM | 10.2 µM |  |  | 11.4 µM | Active | 0.93 | 2.63 U/L | 1.05 | 1.21 | 0.55 | 1.14 | 1.08 | Active |
| CCCCCCCCNC(=O)[C@@H](NC(=O)c1cccs1)[C@@H](C)O | 91.9 µM | Active |  | Active | 72.5 µM | Active | 32.1 µM | 60.9 µM | Active | Active |  |  |  |  |  |  |  |  |  |  |
